Each structure is given as a SMILES string.

Common to all, as to format: functional
Experiment [1] deals with Gloeophyllum trabeum. The experiment in a line: Antifungal activity against Gloeophyllum trabeum BCRC 31614 (wood decay fungi) assessed as reduction of fungi mycelium growth at 100 ug/ml. A digest of the protocol:
(§1)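 Fungi kept on potato dextrose agar at 4 °C. Samples dissolved in 150 μL ethanol and mixed into 15 mL PDA to give the final concentration. A 5 mm mycelial plug from the culture edge was placed centrally on each 9-cm plate. Plates were held in the dark at 26 ± 2 °C and 70% RH. Antifungal index was scored once control plates without test material were fully overgrown.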

The subject of experiment [2] is Laetiporus sulphureus. The experiment in a line: Antifungal activity against Laetiporus sulphureus BCRC 35305 (wood decay fungi) assessed as reduction of fungi mycelium growth at 100 ug/ml. In outline:
as §1

The test system of experiment [3] is Trametes versicolor. Kind of experiment: Antifungal activity against Trametes versicolor BCRC 35253 wood decay fungi assessed as reduction of fungi mycelium growth at 100 ug/ml. A digest of the protocol:
as §1

Experiment [4] concerns Lenzites betulinus. Kind of experiment: Antifungal activity against Lenzites betulinus BCRC 35296 assessed as reduction of fungi mycelium growth at 100 ug/ml. A digest of the protocol:
as §1

On to `C=CC(=C)CC[C@@H]1[C@@]2(C)CCCC(C)(C)[C@@H]2CC[C@@]1(C)O` [ISOABIENOL], for which the inhibition – broadly, the share of the control response that was lost under treatment – at 100 µg/mL in experiment [1] was determined as 6.8%; in experiment [2], 8.2%; in experiment [3] it was 27.8%; in experiment [4] it was 25.6%.
For the molecule `CC1=C[C@@H]2[C@@H](CC1)[C@@](C)(O)CC[C@H]2C(C)C` [T-CADINOL], the inhibition at 100 µg/mL turned out to be 100% in experiment [1], 100% in experiment [2], 51.4% in experiment [3] and 100% in experiment [4].
In the case of `CC1=C[C@H]2[C@H](C(C)C)CC[C@](C)(O)[C@H]2CC1` [T-MUUROLOL], the inhibition at 100 µg/mL amounted to 100% in experiment [1], 100% in experiment [2], 39.5% in experiment [3] and 100% in experiment [4].
Turning to `CCCCCCCCCC[N+](C)(C)CCCCCCCCCC` [DIDECYLDIMETHYLAMMONIUM CHLORIDE], the inhibition at 100 µg/mL in experiment [1], in experiment [2], in experiment [3] and in experiment [4] was 100% each time.
With `C[C@@H]1CC[C@H]2C(C)(C)[C@H]3C[C@@]12CC[C@@]3(C)O` [CEDROL], the inhibition at 100 µg/mL in experiment [1] was 68.3%; in experiment [2], 100%; in experiment [3] it was 74.8%; in experiment [4], 95.5%.

The values are drawn from ChEMBL document CHEMBL3045566, “Phytochemicals from Cunninghamia konishii Hayata act as antifungal agents” (2012).
